Data reported in ChEMBL document CHEMBL1124390, “Synthesis and antiviral activity of phosphonoacetic and phosphonoformic acid esters of 5-bromo-2'-deoxyuridine and related pyrimidine nucleosides and acyclonucleosides” (1989).

Columns and labels:
Format in all cases: functional
Human alphaherpesvirus 2 = assay: Concentration required to reduce the number of viral plaques […] cell monolayers of herpes simplex virus type 2.
Outline: (§1)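 Plaque-reduction assay on Vero monkey kidney cells grown in DMEM + 10% v/v newborn bovine serum. HSV-1 strain HFEM or HSV-2 strain 3345, 50 pfu in duplicate, adsorbed at 4 °C to drained monolayers. Serum-free medium with carboxymethylcellulose plus compound dilution series added; 3 days at 37 °C. Formaldehyde fixation, Giemsa stain; ID50 interpolated from plotted results.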

Human alphaherpesvirus 1 [1] = assay: Concentration required to reduce the number of viral plaques […] cell monolayers of herpes simplex virus type 1.; outline: as §1
Human alphaherpesvirus 1 [2] = assay: Concentration required to protect 50% of mice against a systemic infection of HSV-1.
Outline: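 Swiss albino mice (9-12 g) given test substance 0.5 mL ip at -24, 0 and +24 h relative to infection (three treatments); controls got 0.5 mL water ip on the same schedule. Infection ip with approx 10x LD50 of HSV-1. Survivors counted on day 21; PD50 derived by Reed-Muench method.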

CC(=O)c1cn(C2O[C@H](COP(=O)(O)CC(=O)O)[C@@H](O)[C@@H]2O)c(=O)[nH]c1=O (stereo partly specified)
ID50 (Human alphaherpesvirus 2): >2000 µM
ID50 (Human alphaherpesvirus 1 [1]): >2000 µM

O=c1[nH]c(=O)n(C2O[C@H](CO)[C@@H](O)[C@@H]2O)cc1I (stereo partly specified)
ID50 (Human alphaherpesvirus 2): 60 µM
ID50 (Human alphaherpesvirus 1 [1]): 13 µM

CCc1cn([C@H]2C[C@H](O)[C@@H](CO)O2)c(=O)[nH]c1=O [EDOXUDINE]
ID50 (Human alphaherpesvirus 2): 23 µM
ID50 (Human alphaherpesvirus 1 [1]): 40 µM

C#Cc1cn([C@H]2C[C@H](O)[C@@H](COP(=O)(O)CC(=O)O)O2)c(=O)[nH]c1=O
ID50 (Human alphaherpesvirus 2): >200 µM
ID50 (Human alphaherpesvirus 1 [1]): >200 µM

Cc1cn([C@@H]2O[C@H](CO)[C@@H](O)[C@@H]2O)c(=O)[nH]c1=O
ID50 (Human alphaherpesvirus 2): 19 µM
ID50 (Human alphaherpesvirus 1 [1]): 10 µM

C=Cc1cn(C2O[C@H](COP(=O)(O)CC(=O)O)[C@@H](O)[C@@H]2O)c(=O)[nH]c1=O (stereo partly specified)
ID50 (Human alphaherpesvirus 2): >2000 µM
ID50 (Human alphaherpesvirus 1 [1]): >2000 µM

O=C(CP(=O)(O)O)OC[C@H]1O[C@@H](n2cc(Br)c(=O)[nH]c2=O)C[C@@H]1O
ID50 (Human alphaherpesvirus 2): 7.4 µM
ID50 (Human alphaherpesvirus 1 [1]): 12 µM

O=C(O)CP(=O)(O)OC[C@H]1O[C@@H](n2cc(Br)c(=O)[nH]c2=O)C[C@@H]1O
ID50 (Human alphaherpesvirus 2): 1.2 µM
PD50 (Human alphaherpesvirus 1 [2]): 0.2 mM/kg
ID50 (Human alphaherpesvirus 1 [1]): 16 µM

Nc1ncnc2c1ncn2[C@@H]1O[C@H](CO)[C@@H](O)[C@@H]1O [VIDARABINE]
ID50 (Human alphaherpesvirus 2): 75 µM
ID50 (Human alphaherpesvirus 1 [1]): 11 µM

O=C(O)CP(=O)(O)OC[C@H]1O[C@@H](n2cc(/C=C/Br)c(=O)[nH]c2=O)C[C@@H]1O
ID50 (Human alphaherpesvirus 2): 1000 µM
ID50 (Human alphaherpesvirus 1 [1]): 2.7 µM

C=Cc1cn([C@H]2C[C@H](O)[C@@H](CO)O2)c(=O)[nH]c1=O
ID50 (Human alphaherpesvirus 2): 2 µM
ID50 (Human alphaherpesvirus 1 [1]): 0.8 µM

O=C(O)CP(=O)(O)O [FOSFONET]
ID50 (Human alphaherpesvirus 2): 240 µM
PD50 (Human alphaherpesvirus 1 [2]): 0.67 mM/kg
ID50 (Human alphaherpesvirus 1 [1]): 230 µM

Cc1cn([C@H]2C[C@H](O)[C@@H](COP(=O)(O)CC(=O)O)O2)c(=O)[nH]c1=O
ID50 (Human alphaherpesvirus 2): 160 µM
PD50 (Human alphaherpesvirus 1 [2]): 0.45 mM/kg
ID50 (Human alphaherpesvirus 1 [1]): 400 µM

Nc1ncc([C@@H]2O[C@H](COP(=O)(O)CC(=O)O)[C@@H](O)[C@H]2O)c(=O)[nH]1
ID50 (Human alphaherpesvirus 2): 770 µM
ID50 (Human alphaherpesvirus 1 [1]): 780 µM

O=C(O)P(=O)(O)O [FOSCARNET]
ID50 (Human alphaherpesvirus 2): 120 µM
ID50 (Human alphaherpesvirus 1 [1]): 130 µM

C#Cc1cn([C@H]2C[C@H](O)[C@@H](CO)O2)c(=O)[nH]c1=O
ID50 (Human alphaherpesvirus 2): 11 µM
ID50 (Human alphaherpesvirus 1 [1]): 11 µM

O=c1[nH]c(=O)n([C@H]2C[C@H](O)[C@@H](CO)O2)cc1I [IDOXURIDINE]
ID50 (Human alphaherpesvirus 2): 2.3 µM
ID50 (Human alphaherpesvirus 1 [1]): 2 µM

O=C(O)P(=O)(O)OC[C@H]1O[C@@H](n2cc(Br)c(=O)[nH]c2=O)C[C@@H]1O
ID50 (Human alphaherpesvirus 2): 0.44 µM
ID50 (Human alphaherpesvirus 1 [1]): 4.6 µM

Nc1nc(O)c2ncn(C3O[C@H](COP(=O)(O)CC(=O)O)[C@@H](O)[C@H]3O)c2n1 (stereo partly specified)
ID50 (Human alphaherpesvirus 2): >2000 µM
PD50 (Human alphaherpesvirus 1 [2]): 0.36 mM/kg
ID50 (Human alphaherpesvirus 1 [1]): >2000 µM

Nc1ncnc2c1ncn2[C@@H]1O[C@H](COP(=O)(O)CC(=O)O)[C@@H](O)[C@H]1O
PD50 (Human alphaherpesvirus 1 [2]): 0.4 mM/kg
ID50 (Human alphaherpesvirus 1 [1]): 580 µM

O=C(O)CP(=O)(O)OC[C@H]1O[C@@H](n2cc(I)c(=O)[nH]c2=O)C[C@@H]1O
ID50 (Human alphaherpesvirus 2): 10 µM
PD50 (Human alphaherpesvirus 1 [2]): 0.21 mM/kg
ID50 (Human alphaherpesvirus 1 [1]): 40 µM

O=C(O)CP(=O)(O)OC[C@H]1OC(n2cc(I)c(=O)[nH]c2=O)[C@@H](O)[C@@H]1O (stereo partly specified)
ID50 (Human alphaherpesvirus 2): >2000 µM
ID50 (Human alphaherpesvirus 1 [1]): >2000 µM

Nc1nc2c(ncn2COCCO)c(=O)[nH]1 [ACYCLOVIR]
ID50 (Human alphaherpesvirus 2): 2.2 µM
ID50 (Human alphaherpesvirus 1 [1]): 1.3 µM

O=C(O)CP(=O)(O)OC[C@H]1OC(n2cc(Br)c(=O)[nH]c2=O)[C@@H](O)[C@@H]1O (stereo partly specified)
ID50 (Human alphaherpesvirus 2): >2000 µM
ID50 (Human alphaherpesvirus 1 [1]): >2000 µM

O=c1[nH]c(=O)n([C@H]2C[C@H](O)[C@@H](CO)O2)cc1Br [BROXURIDINE]
ID50 (Human alphaherpesvirus 2): 0.7 µM
ID50 (Human alphaherpesvirus 1 [1]): 2 µM

Nc1nc(=O)n([C@H]2C[C@H](O)[C@@H](COP(=O)(O)CC(=O)O)O2)cc1Br
ID50 (Human alphaherpesvirus 2): 15 µM
ID50 (Human alphaherpesvirus 1 [1]): 72 µM

Nc1nc(=O)n([C@H]2C[C@H](O)[C@@H](CO)O2)cc1Br
ID50 (Human alphaherpesvirus 2): 0.15 µM
ID50 (Human alphaherpesvirus 1 [1]): 1.5 µM

O=C(O)CP(=O)(O)OC[C@H]1OC(n2ccc(=O)[nH]c2=O)[C@H](O)[C@@H]1O (stereo partly specified)
PD50 (Human alphaherpesvirus 1 [2]): 0.31 mM/kg
ID50 (Human alphaherpesvirus 1 [1]): 300 µM

C=Cc1cn([C@H]2C[C@H](O)[C@@H](COP(=O)(O)CC(=O)O)O2)c(=O)[nH]c1=O
ID50 (Human alphaherpesvirus 2): 50 µM
ID50 (Human alphaherpesvirus 1 [1]): 14 µM

O=c1[nH]c(=O)n([C@@H]2O[C@H](CO)[C@@H](O)[C@@H]2O)cc1Br
ID50 (Human alphaherpesvirus 2): 5.9 µM
ID50 (Human alphaherpesvirus 1 [1]): 5 µM

Nc1ncnc2c1ncn2[C@@H]1O[C@H](COP(=O)(O)CC(=O)O)[C@@H](O)[C@@H]1O
ID50 (Human alphaherpesvirus 2): >2000 µM
PD50 (Human alphaherpesvirus 1 [2]): 0.53 mM/kg
ID50 (Human alphaherpesvirus 1 [1]): >2000 µM

Nc1nc(O)c2ncn(COCCOP(=O)(O)CC(=O)O)c2n1
ID50 (Human alphaherpesvirus 2): 1500 µM
ID50 (Human alphaherpesvirus 1 [1]): 1800 µM

O=c1[nH]c(=O)n([C@H]2C[C@H](O)[C@@H](CO)O2)cc1/C=C/Br [BRIVUDINE]
ID50 (Human alphaherpesvirus 2): 4.2 µM
ID50 (Human alphaherpesvirus 1 [1]): 0.6 µM

Nc1ccn(C2O[C@H](COP(=O)(O)CC(=O)O)[C@@H](O)[C@H]2O)c(=O)n1 (stereo partly specified)
ID50 (Human alphaherpesvirus 2): 1200 µM
ID50 (Human alphaherpesvirus 1 [1]): 1600 µM

Cc1cn(C2O[C@H](COP(=O)(O)CC(=O)O)[C@@H](O)[C@@H]2O)c(=O)[nH]c1=O (stereo partly specified)
ID50 (Human alphaherpesvirus 2): >2000 µM
ID50 (Human alphaherpesvirus 1 [1]): >2000 µM

CCc1cn([C@H]2C[C@H](O)[C@@H](COP(=O)(O)CC(=O)O)O2)c(=O)[nH]c1=O
ID50 (Human alphaherpesvirus 2): 700 µM
ID50 (Human alphaherpesvirus 1 [1]): 300 µM

Nc1ncnc2c1ncn2[C@H]1C[C@H](O)[C@@H](COP(=O)(O)CC(=O)O)O1
ID50 (Human alphaherpesvirus 2): >2000 µM
PD50 (Human alphaherpesvirus 1 [2]): 1.05 mM/kg
ID50 (Human alphaherpesvirus 1 [1]): >2000 µM
